# Measurements gathered from unrelated publications.
# Organism: Leishmania donovani
# Observed: parasite growth
Structure (SMILES),method,cell line,concentration,time,notes,endpoint,value
CCCCCCCCCCCCCCCCOP(=O)([O-])OCC[N+](C)(C)C,resazurin,,50 µM,72 h,promastigote,inhibition,100%
COc1cc(NC(C)CCCNC(=S)NCCCC(C)Nc2cc(OC)cc3ccc(C(C)(C)C)nc23)c2nc(C(C)(C)C)ccc2c1.Cl.Cl (stereo not drawn),resazurin,,,,promastigote,IC90,20 to 31 µg/mL
COc1ccccc1-c1n[nH]c2nc(N[C@H]3CC[C@H](NS(=O)(=O)CCCOCCOCCN)CC3)ncc12,,THP-1,,,"intracellular, amastigote",EC50,24.7 µM
N=C(N)c1ccc(OCCCCCOc2ccc(C(=N)N)cc2)cc1,resazurin,,,72 h,promastigote,IC90,8.77 µg/mL
CCCCCCCC/C=C\CCCCCCCCCCCCOP(=O)([O-])OCC[N+](C)(C)C,resazurin,,25 µM,72 h,promastigote,inhibition,106%
c1ccc(CNc2nc(-c3ccccn3)nc3ccccc23)cc1,imaging,THP-1,,,"intracellular, amastigote",IC50,1.1 µM
COc1cc(NC(C)CCCNC(=S)NCCCC(C)Nc2cc(OC)cc3cccnc23)c2ncccc2c1.Cl.Cl (stereo not drawn),resazurin,,,,promastigote,IC90,20 to 31 µg/mL
c1ccc(CN2CCN(c3nc(-c4ccccn4)nc4ccccc34)CC2)cc1,imaging,THP-1,,,"intracellular, amastigote",IC50,2.6 µM
COc1ccccc1-c1n[nH]c2nc(NC3CCN(C(=O)Cc4ccc(OCCOCCNC(=O)OC(C)(C)C)cc4)CC3)ncc12,,THP-1,,,"intracellular, amastigote",EC50,4.51 µM
C[C@@H]1[C@H](O)[C@@H](C)/C=C/C=C/C=C/C=C/C=C/C=C/C=C/[C@H](O[C@@H]2O[C@H](C)[C@@H](O)[C@H](N)[C@@H]2O)C[C@@H]2O[C@](O)(C[C@@H](O)C[C@@H](O)[C@H](O)CC[C@@H](O)C[C@@H](O)CC(=O)O[C@H]1C)C[C@H](O)[C@H]2C(=O)O,MTT,,,48 h,amastigote,IC90,1.8 µM
COc1ccccc1-c1n[nH]c2nc(NC3CCN(C(=O)Cc4ccc(OCCOCCN)cc4)CC3)ncc12,,,,,amastigote,EC50,1.99 µM
C[C@@H]1[C@H](O)[C@@H](C)/C=C/C=C/C=C/C=C/C=C/C=C/C=C/[C@H](O[C@@H]2O[C@H](C)[C@@H](O)[C@H](N)[C@@H]2O)C[C@@H]2O[C@](O)(C[C@@H](O)C[C@@H](O)[C@H](O)CC[C@@H](O)C[C@@H](O)CC(=O)O[C@H]1C)C[C@H](O)[C@H]2C(=O)O,,,,,promastigote,IC50,0.135 µM
